Measured values: ChEMBL document CHEMBL4118255, “Synthesis and antibacterial evaluation of novel 11-O-aralkylcarbamoyl-3-O-descladinosylclarithromycin derivatives” (2018)
≈ marks a conversion by molar mass, not a printed value.

Columns and labels:
Type in all cases: functional
Streptococcus pneumoniae [1] = experiment: Potency index, ratio of clarithromycin MIC to compound MIC for erythromycin-resistant Streptococcus pneumoniae A22072 harboring mefA gene
Pseudomonas aeruginosa = experiment: Antibacterial activity against penicillin-susceptible Pseudomonas aeruginosa ATCC 27853 incubated for 24 hrs by […]; settings: ATCC 27853, 24 h
Streptococcus pneumoniae [2] = experiment: Potency index, ratio of azithromycin MIC to compound MIC for erythromycin-resistant Streptococcus pneumoniae A22072 harboring mefA gene
Streptococcus pneumoniae [3] = experiment: Antibacterial activity against erythromycin-resistant Streptococcus pneumoniae AB11 harboring ermB and mefA genes after 24 hrs by tube-dilution method; settings: AB11, 24 h
Summary of the method: (§1)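 MIC determined by the NCCLS-recommended standard broth microdilution method against erythromycin-resistant S. pneumoniae strains (A22072 mef, B1 erm, AB11 erm plus mef) and methicillin-resistant S. aureus ATCC43300.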

Streptococcus pneumoniae [4] = experiment: Antibacterial activity against erythromycin-resistant Streptococcus pneumoniae B1 harboring ermB gene after 24 hrs by tube-dilution method; settings: B1, 24 h; summary of the method: as §1
Streptococcus pneumoniae [5] = experiment: Potency index, ratio of clarithromycin MIC to compound MIC for erythromycin-resistant Streptococcus pneumoniae AB11 harboring ermB and mefA gene
Streptococcus pyogenes [6] = experiment: Antibacterial activity against erythromycin-susceptible Streptococcus pyogenes after 24 hrs […]
Streptococcus pneumoniae [7] = experiment: Antibacterial activity against erythromycin-resistant Streptococcus pneumoniae A22072 harboring mefA gene after 24 hrs by […]; settings: A22072, 24 h
Streptococcus pyogenes [8] = experiment: Antibacterial activity against erythromycin-resistant Streptococcus pyogenes R1 after 24 hrs by tube-dilution method; settings: R1, 24 h
Staphylococcus aureus [9] = experiment: Antibacterial activity against methicillin-resistant Staphylococcus aureus ATCC 43300 after 24 hrs by tube-dilution method; settings: ATCC 43300, 24 h; summary of the method: as §1
Bacillus subtilis = experiment: Antibacterial activity against erythromycin-susceptible Bacillus subtilis ATCC 9372 after 24 hrs by tube-dilution method; settings: ATCC 9372, 24 h
Summary of the method: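 MIC by standard NCCLS broth microdilution. Reference macrolides clarithromycin and azithromycin run alongside.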

Staphylococcus aureus [10] = experiment: Antibacterial activity against erythromycin-susceptible Staphylococcus aureus ATCC 25923 after 24 hrs by […]; settings: ATCC 25923, 24 h
Streptococcus pneumoniae [11] = experiment: Potency index, ratio of azithromycin MIC to compound MIC for erythromycin-resistant Streptococcus pneumoniae AB11 harboring ermB and mefA gene
Escherichia coli = experiment: Antibacterial activity against penicillin-susceptible Escherichia coli ATCC 25922 incubated for 24 hrs by […]; settings: ATCC 25922, 24 h
Streptococcus pyogenes [12] = experiment: Potency index, ratio of azithromycin MIC to compound MIC for erythromycin-resistant Streptococcus pyogenes R1
Streptococcus pyogenes [13] = experiment: Potency index, ratio of clarithromycin MIC to compound MIC for erythromycin-resistant Streptococcus pyogenes R1
Staphylococcus aureus [14] = experiment: Potency index, ratio of azithromycin MIC to compound MIC for methicillin-resistant Staphylococcus aureus ATCC 43300
Staphylococcus aureus [15] = experiment: Potency index, ratio of clarithromycin MIC to compound MIC for methicillin-resistant Staphylococcus aureus ATCC 43300
Streptococcus pneumoniae [16] = experiment: Potency index, ratio of clarithromycin MIC to compound MIC for erythromycin-resistant Streptococcus pneumoniae B1 harboring ermB gene
Streptococcus pneumoniae [17] = experiment: Potency index, ratio of azithromycin MIC to compound MIC for erythromycin-resistant Streptococcus pneumoniae B1 harboring ermB gene

Row | Compound | Ratio (Streptococcus pneumoniae [1]) | MIC (Pseudomonas aeruginosa) [µg/mL] | Ratio (Streptococcus pneumoniae [2]) | MIC (Streptococcus pneumoniae [3]) [µg/mL] | MIC (Streptococcus pneumoniae [4]) [µg/mL] | Ratio (Streptococcus pneumoniae [5]) | MIC (Streptococcus pyogenes [6]) [µg/mL] | MIC (Streptococcus pneumoniae [7]) [µg/mL] | MIC (Streptococcus pyogenes [8]) [µg/mL] | MIC (Staphylococcus aureus [9]) [µg/mL] | MIC (Bacillus subtilis) [µg/mL] | MIC (Staphylococcus aureus [10]) [µg/mL] | Ratio (Streptococcus pneumoniae [11]) | MIC (Escherichia coli) [µg/mL] | Ratio (Streptococcus pyogenes [12]) | Ratio (Streptococcus pyogenes [13]) | Ratio (Staphylococcus aureus [14]) | Ratio (Staphylococcus aureus [15]) | Ratio (Streptococcus pneumoniae [16]) | Ratio (Streptococcus pneumoniae [17])
1 | CC[C@H]1OC(=O)[C@H](C)[C@@H](OC(=O)Cc2cccnc2)[C@H](C)[C@@H](O[C@@H]2O[C@H](C)C[C@H](N(C)C)[C@H]2O)[C@](C)(OC)C[C@@H](C)C(=O)[C@H](C)[C@@H](OC(=O)NCCNC(=O)c2cc([N+](=O)[O-])cc([N+](=O)[O-])c2)[C@]1(C)O | 4 | 64 (≈ 64.7 µM) | 8 | 4 (≈ 4.04 µM) | 32 (≈ 32.4 µM) | 32 | 0.015 (≈ 0.0152 µM) | 0.5 (≈ 0.506 µM) | 128 (≈ 129 µM) | 64 (≈ 64.7 µM) | 1 (≈ 1.01 µM) | 1 (≈ 1.01 µM) | 32 | 64 (≈ 64.7 µM) | – | – | – | – | – | –
2 | CC[C@H]1OC(=O)[C@H](C)[C@@H](OC(=O)Cc2cccnc2)[C@H](C)[C@@H](O[C@@H]2O[C@H](C)C[C@H](N(C)C)[C@H]2O)[C@](C)(OC)C[C@@H](C)C(=O)[C@H](C)[C@@H](OC(=O)NCCNC(=O)C#Cc2cccc3ccccc23)[C@]1(C)O | – | > 128 | – | 16 (≈ 16.4 µM) | 32 (≈ 32.9 µM) | – | 0.125 (≈ 0.128 µM) | 1 (≈ 1.03 µM) | 32 (≈ 32.9 µM) | 64 (≈ 65.8 µM) | 2 (≈ 2.06 µM) | 4 (≈ 4.11 µM) | – | > 128 | 4 | 4 | – | – | – | –
3 | CC[C@H]1OC(=O)[C@H](C)[C@@H](OC(=O)Cc2cccnc2)[C@H](C)[C@@H](O[C@@H]2O[C@H](C)C[C@H](N(C)C)[C@H]2O)[C@](C)(OC)C[C@@H](C)C(=O)[C@H](C)[C@@H](OC(=O)NCCNC(=O)c2ccc([N+](=O)[O-])cc2N)[C@]1(C)O | 8 | 64 (≈ 66.7 µM) | 16 | 4 (≈ 4.17 µM) | 16 (≈ 16.7 µM) | 32 | 0.03 (≈ 0.0313 µM) | 0.25 (≈ 0.261 µM) | 128 (≈ 133 µM) | 64 (≈ 66.7 µM) | 1 (≈ 1.04 µM) | 1 (≈ 1.04 µM) | 32 | 64 (≈ 66.7 µM) | – | – | 4 | 4 | 8 | 8
4 | CC[C@H]1OC(=O)[C@H](C)[C@@H](OC(=O)Cc2cccnc2)[C@H](C)[C@@H](O[C@@H]2O[C@H](C)C[C@H](N(C)C)[C@H]2O)[C@](C)(OC)C[C@@H](C)C(=O)[C@H](C)[C@@H](OC(=O)NCCNC(=O)c2ccc(C3CCCCC3)cc2)[C@]1(C)O | – | 128 (≈ 130 µM) | – | 32 (≈ 32.6 µM) | 64 (≈ 65.2 µM) | – | 0.5 (≈ 0.51 µM) | 1 (≈ 1.02 µM) | 32 (≈ 32.6 µM) | 32 (≈ 32.6 µM) | 4 (≈ 4.08 µM) | 2 (≈ 2.04 µM) | – | 128 (≈ 130 µM) | 4 | 4 | – | – | – | –
